Shown are actives, neighbours in structure and some others; about 1.9% of the full set was active somewhere.
TLR4-MyD88 BLA: inhibitors of TLR4-MyD88 association in cells, primary screen, cell-based, HeLa CL3-4, BLA complementation, FRET ratio | Toll-like receptor 4 (Homo sapiens) + Myeloid differentiation primary response protein … | HeLa CL3-4 TLR4/MyD88 BLA complementation | inhibition, % at 8.4 µM | 200,000 compounds, 0.18% hits; in the data active = inhibition above about 25%;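 note: 0% = vehicle and 100% = reference inhibitor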
NTR1 ag: agonists of human NTR1, primary screen, imaging, U2OS cells, beta-arrestin-GFP, high content. 330,000 compounds, 0.17% hits. activation, % at 20 µM. AID 493036, 2011. NTR1-U2OS beta-arrestin-GFP spot imaging, agonist mode;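 active = activation at or above 40% of the spot to cytoplasm intensity ratio, with at least 20 cells analyzed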;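 note: 0% = DMSO without peptide and 100% = 100 nM NTR1 peptide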
MC4R antag cAMP: MC4R antagonists of cAMP signaling, primary screen, cell-based, TR-FRET, antagonist arm of biased-ligand search; inhibition, % at 6.5 µM; 360,000 compounds, 0.48% hits; Melanocortin receptor 4 (Homo sapiens), P32245; MC4R-expressing cells, MTII-stimulated cAMP, LANCE TR-FRET;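 active = inhibition above its plate's cutoff, the mean of tested wells on that plate plus 3 SD, cut at about 29% in these data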;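 note: 0% = Melanotan II alone and 100% = Melanotan II plus saturating MCL0020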
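System – human MC4R-expressing U2OS cells · Also added – Melanotan II · Dosing – one concentration, 6.5 µM nominal · Timing – 30-min compound, 1-h challenge, 1-h detection, room temperature · Measured by – Eu-cAMP/anti-cAMP TR-FRET, emission 671 nm · Replicates – singlicate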
NOD2 RIPK2 PPI: NOD2-RIPK2 binding disruptors in cells, primary screen, fluorescence, CHO cells, BLA complementation. Receptor-interacting serine/threonine-protein kinase 2 (Homo sapiens), O43353. CCF4 ratio. inhibition, % at 4.98 µM. 360,000 compounds, 0.38% hits. AID 624267, 2012; in the data active = inhibition above about 21%;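 note: 0% = vehicle only and 100% = reference blocker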
TLR9-MyD88 block: inhibitors of TLR9-MyD88 association in cells, primary screen, cell-based, CHO, BLA complementation, fluorescence; Toll-like receptor 9 (Homo sapiens) + Myeloid differentiation primary response protein …; CCF4 FRET ratio; inhibition, % at 4.98 µM; 340,000 compounds, 0.21% hits;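 active = inhibition above the mean over all tested compounds plus 3 SD, cut at about 21% in these data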;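 note: 0% = DMSO only wells and 100% = clavulanate BLA inhibitor control wells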
Target sequence (Q99836 whole entry, looked up): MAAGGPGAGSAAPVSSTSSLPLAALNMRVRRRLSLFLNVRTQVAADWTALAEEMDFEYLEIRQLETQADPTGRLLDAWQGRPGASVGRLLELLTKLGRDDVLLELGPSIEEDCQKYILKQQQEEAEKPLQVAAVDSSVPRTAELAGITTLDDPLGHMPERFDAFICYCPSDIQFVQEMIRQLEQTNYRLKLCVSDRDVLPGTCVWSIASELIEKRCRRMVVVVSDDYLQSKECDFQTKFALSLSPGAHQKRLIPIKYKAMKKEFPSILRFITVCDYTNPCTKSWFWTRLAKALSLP
Target sequence (Q9NR96 whole entry, looked up): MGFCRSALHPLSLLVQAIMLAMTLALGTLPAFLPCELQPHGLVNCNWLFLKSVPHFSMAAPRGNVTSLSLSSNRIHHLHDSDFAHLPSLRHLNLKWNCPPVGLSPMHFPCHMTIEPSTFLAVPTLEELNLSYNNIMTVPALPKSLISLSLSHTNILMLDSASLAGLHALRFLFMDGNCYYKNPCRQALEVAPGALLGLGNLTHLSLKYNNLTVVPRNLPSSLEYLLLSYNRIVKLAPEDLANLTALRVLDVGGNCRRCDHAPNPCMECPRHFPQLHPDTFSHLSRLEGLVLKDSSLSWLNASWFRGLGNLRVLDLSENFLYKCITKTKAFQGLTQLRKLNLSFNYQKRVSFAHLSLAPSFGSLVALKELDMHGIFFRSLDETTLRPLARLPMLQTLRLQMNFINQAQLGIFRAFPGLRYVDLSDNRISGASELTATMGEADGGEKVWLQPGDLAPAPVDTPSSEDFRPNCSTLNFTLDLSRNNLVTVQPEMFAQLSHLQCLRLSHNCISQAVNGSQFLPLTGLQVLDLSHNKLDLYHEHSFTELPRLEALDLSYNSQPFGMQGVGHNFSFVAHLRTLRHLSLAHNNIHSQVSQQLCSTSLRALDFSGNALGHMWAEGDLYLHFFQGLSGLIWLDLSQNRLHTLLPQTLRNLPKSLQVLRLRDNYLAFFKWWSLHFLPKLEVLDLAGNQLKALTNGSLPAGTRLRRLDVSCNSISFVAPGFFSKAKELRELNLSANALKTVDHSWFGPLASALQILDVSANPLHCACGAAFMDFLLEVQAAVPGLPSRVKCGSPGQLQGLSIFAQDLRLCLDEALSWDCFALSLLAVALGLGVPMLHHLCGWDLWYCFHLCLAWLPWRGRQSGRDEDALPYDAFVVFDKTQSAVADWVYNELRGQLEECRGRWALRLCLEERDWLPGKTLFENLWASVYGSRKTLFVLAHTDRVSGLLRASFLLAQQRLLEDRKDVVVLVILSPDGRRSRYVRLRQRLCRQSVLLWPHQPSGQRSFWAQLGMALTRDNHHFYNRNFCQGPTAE
MC4R barr agon: MC4R agonists recruiting beta-arrestin, primary screen, cell-based, luminescence, agonist arm of biased-ligand search | 360,000 compounds, 0.98% hits | activation, % at 8.9 µM | U2OS MC4R beta-arrestin complementation; percent of melanotan II response, DMSO zero | Melanocortin receptor 4 (Homo sapiens), P32245 | AID 540308, 2011;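 active = activation above a per-plate cutoff, the mean activation of sample wells on that plate plus 3 SD, cut at about 8% in these data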
MC4R barr conf: MC4R beta-arrestin agonists, retest, confirmation, cell-based, luminescence, U2OS. shares compounds with MC4R barr agon. U2OS MC4R beta-arrestin recruitment; scaled DMSO 0%, Melanotan II 100%. activation, % at 8.9 µM. 2,400 compounds, 31% hits;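 active = mean activation across replicates above the hit cutoff set in the earlier primary screen, cut at about 8% in these data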
MOR DOR agonist: agonists of MOR-DOR heterodimerization, counter-screen for MC4R biased agonist project, cell-based, luminescence. shares compounds with MC4R barr agon. U2OS PathHunter beta-arrestin, beta-gal luminescence; percent of deltorphin B response, DMSO zero. activation, % at 9.2 µM. 2,400 compounds, 5.8% hits. AID 602194, 2012;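 active = mean activation across replicates exceeds the hit threshold derived in the earlier primary screen, cut at about 18% in these data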;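 note: 100% = deltorphin B at 0.9 µM final and 0% = DMSO alone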
Active calls of the source: *; · = no result given.

SMILES	TLR4-MyD88 BLA	NTR1 ag	MC4R antag cAMP	NOD2 RIPK2 PPI	TLR9-MyD88 block	MC4R barr agon	MC4R barr conf	MOR DOR agonist
O=C(COc1c(Br)cc(Br)c2cccnc12)Nc1ccccc1F	-16	19	-1	-10	-17	13*	2	2
Cc1cc(C)nc(Nc2nc(C(N)Cc3ccc(C(F)(F)F)cc3)cs2)n1 (stereo not drawn)	·	·	-7	9	·	10*	26*	10
CC(C)[C@H](NC(=O)c1ccc(Cl)cc1Cl)C(=O)OCc1nc2ccsc2c(=O)[nH]1	·	·	-4	-4	-7	-1	·	·
Cc1ccc(CC2S/C(=N/c3ccccn3)NC2=O)cc1 (stereo not drawn)	7	2	-4	0	1	14*	1	6
COc1ccc(C2CC(c3ccc(Cl)cc3)=NN2c2ccc(S(N)(=O)=O)cc2)cc1 (stereo not drawn)	·	13	20	-62	-139	5	·	·
COc1cccc(C=NNc2nc3ccccc3s2)c1OC	·	·	-4	-3	-4	22*	3	8
COc1ccc(CC(N)c2csc(NC(=O)c3ccc(OC)cc3)n2)cc1 (stereo not drawn)	·	·	-1	-2	·	0	·	·
Cc1nc2ccccc2c2oc(C(=O)Nc3ccc(C(C)C)cc3)cc12	8	10	3	-6	10	27*	9.2*	4
CCc1ccc(NC(=O)c2ccc3c(c2)C(=O)N(CCOC)C3Nc2ccc(CC)cc2)cc1 (stereo not drawn)	-4	1	1	1	-4	12*	3	9
O=Nc1c2cc3ccccc3[nH]c-2c2ccccc12	·	·	-1	1	-5	10*	7	11
COc1ccccc1-c1noc(CCCC(=O)NC2CCCCC2)n1	·	1	6	-6	0	1	·	·
COc1cc(OC)nc(Nc2nc(C(N)Cc3ccc(C(F)(F)F)cc3)cs2)n1 (stereo not drawn)	·	·	9	21	·	29*	7	13
C=CC[C@H](CC(=O)N[C@H](CO)Cc1ccccc1)C(=O)N[C@H](COC(=O)[C@@H](CC=C)Cc1ccc(F)cc1)Cc1c[nH]c2ccccc12	·	·	-4	-13	4	-1	·	·
COc1ccc(OC)c(-c2cc(C(=O)NCc3ccc(Cl)cc3)no2)c1	6	5	24	-8	1	10*	1	2
CNC(=O)CSc1nc2cc(S(=O)(=O)Nc3ccccc3OC)ccc2o1	·	0	6	-3	-11	1	·	·
Cc1ccccc1NC(=O)c1cc2c(=O)n3cccc(C)c3nc2s1	·	2	8	3	4	19*	5	8
CCc1ccc(CCC(=O)Nc2ncc(Cc3ccccc3Cl)s2)o1	2	0	-27	-4	7	18*	25*	13
O=C(Cc1ccc(-n2c(=S)[nH]c3ccccc3c2=O)cc1)N1CCN(c2ccccc2)CC1	-14	1	2	-4	2	5	·	·
Nc1c(-c2ccc(C(F)(F)F)cc2)nc2ncccn12	·	·	·	-4	·	·	·	·
COc1cc(/C=C2/S/C(=N/S(=O)(=O)c3ccccc3)NC2=O)c([N+](=O)[O-])cc1OC	5	3	-9	-7	-4	-1	·	·
CSc1ccccc1NC(=O)c1cc(-c2cccs2)on1	-1	9	-2	3	-2	9.8*	7	5
CCCCN(CCCC)C(=O)CSc1nnc(-c2cc(OC)c(OC)c(OC)c2)o1	5	0	11	2	-9	0	·	·
COC(=O)c1c(NC(=O)Nc2ccc(Cl)cc2)sc(C)c1C	-7	-5	0	10	-5	10*	2	9
O=C(Nc1ccc(S(=O)(=O)Nc2ncccn2)cc1)C1=COCCO1	·	-1	4	7	1	-1	·	·
Cc1nnc(N2CCCC(C(=O)NCc3ccc(OC(C)C)cc3)C2)c2nn(-c3ccccc3)c(C)c12 (stereo not drawn)	·	13	8	12	-5	12*	4	3
SMILES	TLR4-MyD88 BLA	NTR1 ag	MC4R antag cAMP	NOD2 RIPK2 PPI	TLR9-MyD88 block	MC4R barr agon	MC4R barr conf	MOR DOR agonist
COc1cccc(-c2cc(NC=O)c3ncc(-c4cc(OC)c(OC)c(OC)c4)n3c2)c1	·	·	-49	-5	·	28*	6	4
CCN1CCc2c(sc(NC(=O)Cc3ccccc3)c2C(N)=O)C1	·	-2	-6	-2	2	0	·	·
Clc1ccc(Cn2cc(/C=N/n3cnnc3)c3ccccc32)c(Cl)c1	3	34	14	1	-1	16*	11*	8
S=c1[nH]nc(-c2cccs2)n1/N=C/c1cn(-c2ccccc2)nc1-c1cccs1	·	8	25	0	·	10*	1	4
COc1ccc(-c2cc(C(=O)OCC(=O)Nc3cc(C)on3)c3ccccc3n2)cc1OC	2	12	14	-10	-18	1	·	·
Cc1cc(OC(=O)c2ccc(C)c(C)c2)c([N+](=O)[O-])c(=O)[nH]1	·	-1	0	-9	-7	-1	·	·
CC(Oc1ccc2c(c1)c1ccnc3c4ccccc4c(=O)n2c13)C(=O)NCCN1CCOCC1 (stereo not drawn)	·	-4	22	-25	10	2	·	·
Cc1cc(C)nc(SCc2nnc(SCC(=O)Nc3ccc(Cl)c(C(F)(F)F)c3)o2)n1	-5	1	10	5	2	11*	7	9
CCCCOC(=O)Nc1nnc(/C=C/c2ccc(OC)cc2)s1	-9	0	5	-3	3	21*	7	7
Cc1[nH][nH]c(=O)c1C=NCc1cccc(C(F)(F)F)c1	14	2	-2	-3	6	-1	·	·
COc1ccc(-c2ccc(C#N)c(SCC(=O)NCc3ccco3)n2)cc1OC	·	0	-4	-3	5	16*	-1	7
Cc1cccc(-n2nnnc2SCC(=O)c2cc(C)n(CC3CCCO3)c2C)c1 (stereo not drawn)	6	12	-3	12	-8	0	·	·
O=C(Oc1ccc2c(c1)O/C(=C\c1ccncc1)C2=O)c1cccs1	·	1	-11	8	·	0	·	·
COc1cccc(-c2cnc3c(NC(C)=O)cc(-c4cc(OC)c(OC)c(OC)c4)cn23)c1	·	·	12	8	·	29*	21*	1
